# From ChEMBL document CHEMBL3232844, “Synthesis and structure activity relationships of schweinfurthin indoles” (2014)
# How the values were obtained:
# Assay type in all cases: functional
# HL-60(TB) = test: Cytotoxicity against human HL-60(TB) cells
# Method in brief: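 Tested within the NCI 60-cell-line screen, with GI50 as the read-out. Values are the average of two independent experiments. The lowest concentration tested was 10 nM.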
# K562 = test: Cytotoxicity against human K562 cells
# Method in brief: (§1)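 Tested in a 60-cell-line human tumor panel screen; the read-out is growth inhibition, reported as GI50 for each cell line.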
# MOLT-4 = test: Cytotoxicity against human MOLT4 cells; method in brief: as §1
# A549 = test: Cytotoxicity against human A549 cells; method in brief: as §1
# [1] = Cytotoxicity against human EKVX cells; method in brief: as §1
# NCI-H226 = test: Cytotoxicity against human NCI-H226 cells; method in brief: as §1
# NCI-H23 = test: Cytotoxicity against human NCI-H23 cells; method in brief: as §1
# HCC 2998 = test: Cytotoxicity against human HCC2998 cells; method in brief: as §1
# HCT-116 = test: Cytotoxicity against human HCT116 cells; method in brief: as §1
# [2] = Cytotoxicity against human HCT15 cells; method in brief: as §1
# HT-29 = test: Cytotoxicity against human HT-29 cells; method in brief: as §1
# KM12 = test: Cytotoxicity against human KM12 cells; method in brief: as §1
# SF-268 = test: Cytotoxicity against human SF268 cells; method in brief: as §1
# SF-295 = test: Cytotoxicity against human SF295 cells; method in brief: as §1
# SF-539 = test: Cytotoxicity against human SF539 cells; method in brief: as §1
# SNB-75 = test: Cytotoxicity against human SNB75 cells
# Method in brief: (§2)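 Cell line run as part of the 60-cell-line screening panel; growth inhibition was reported as a GI50 for each line.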
# U-251 = test: Cytotoxicity against human U251 cells; method in brief: as §2
# LOX IMVI = test: Cytotoxicity against human LOXIMVI cells; method in brief: as §1
# M14 = test: Cytotoxicity against human M14 cells; method in brief: as §1
# MDA-MB-435 = test: Cytotoxicity against human MDA-MB-435 cells; method in brief: as §1
# NCI-H460 = test: Cytotoxicity against human NCI-H460 cells; method in brief: as §1
# SK-MEL-2 = test: Cytotoxicity against human SK-MEL-2 cells; method in brief: as §1
# [3] = Cytotoxicity against human UACC257 cells; method in brief: as §2
# IGROV-1 = test: Cytotoxicity against human IGROV1 cells; method in brief: as §1
# [4] = Cytotoxicity against human OVCAR3 cells; method in brief: as §1
# [5] = Cytotoxicity against human OVCAR4 cells; method in brief: as §1
# [6] = Cytotoxicity against human OVCAR5 cells; method in brief: as §1
# [7] = Cytotoxicity against human OVCAR8 cells; method in brief: as §1
# [8] = Cytotoxicity against human NCI-ADR-RES cells; method in brief: as §1
# SK-OV-3 = test: Cytotoxicity against human SKOV3 cells; method in brief: as §1
# 786-0 = test: Cytotoxicity against human 786-0 cells; method in brief: as §1
# A498 = test: Cytotoxicity against human A498 cells; method in brief: as §1
# ACHN = test: Cytotoxicity against human ACHN cells; method in brief: as §1
# CAKI-1 = test: Cytotoxicity against human Caki1 cells; method in brief: as §1
# RXF 393 = test: Cytotoxicity against human RXF393 cells; method in brief: as §1
# SN12C = test: Cytotoxicity against human SN12C cells; method in brief: as §1
# TK-10 = test: Cytotoxicity against human TK10 cells; method in brief: as §2
# [9] = Cytotoxicity against human UO31 cells; method in brief: as §2
# DU-145 = test: Cytotoxicity against human DU145 cells; method in brief: as §1
# MCF7 = test: Cytotoxicity against human MCF7 cells; method in brief: as §1
# MDA-MB-231 = test: Cytotoxicity against human MDA-MB-231 cells; method in brief: as §1
# BT-549 = test: Cytotoxicity against human BT549 cells; method in brief: as §1
# T47D = test: Cytotoxicity against human T47D cells; method in brief: as §2
# [10] = read-out: pLC50 (the source's name) (converted)
smiles,measurement,setting,value
COc1cc(/C=C/c2cc(O)c3c(C/C=C(\C)CCC=C(C)C)c[nH]c3c2)cc2c1O[C@]1(C)CC[C@@H](O)C(C)(C)[C@H]1C2,GI50,HL-60(TB),0.398 µM
same,CC50,HL-60(TB); [10],> 100 µM
same,TGI,HL-60(TB); read-out: pTGI (converted),12.3 µM
same,GI50,K562,0.417 µM
same,CC50,K562; [10],> 100 µM
same,TGI,K562; read-out: pTGI (converted),8.71 µM
same,GI50,MOLT-4,0.282 µM
same,CC50,MOLT-4; [10],> 100 µM
same,TGI,MOLT-4; read-out: pTGI (converted),2.51 µM
same,GI50,A549,2.57 µM
same,CC50,A549; [10],> 100 µM
same,TGI,A549; read-out: pTGI (converted),> 100 µM
same,GI50,[1],0.724 µM
same,CC50,[1]; [10],> 100 µM
same,TGI,[1]; read-out: pTGI (converted),4.47 µM
same,GI50,NCI-H226,24 µM
same,CC50,NCI-H226; [10],> 100 µM
same,TGI,NCI-H226; read-out: pTGI (converted),> 100 µM
same,GI50,NCI-H23,2.45 µM
same,CC50,NCI-H23; [10],> 100 µM
same,TGI,NCI-H23; read-out: pTGI (converted),24.5 µM
same,GI50,HCC 2998,4.9 µM
same,CC50,HCC 2998; [10],> 100 µM
same,TGI,HCC 2998; read-out: pTGI (converted),36.3 µM
same,GI50,HCT-116,1.38 µM
same,CC50,HCT-116; [10],> 100 µM
same,TGI,HCT-116; read-out: pTGI (converted),22.9 µM
same,GI50,[2]; HCT-15,0.741 µM
same,CC50,"[2]; HCT-15, read-out: pLC50 (the source's name) (converted)",53.7 µM
same,TGI,"[2]; HCT-15, read-out: pTGI (converted)",6.76 µM
same,GI50,HT-29,0.219 µM
same,CC50,HT-29; [10],20.4 µM
same,TGI,HT-29; read-out: pTGI (converted),1.66 µM
same,GI50,KM12,0.525 µM
same,CC50,KM12; [10],5.37 µM
same,TGI,KM12; read-out: pTGI (converted),1.78 µM
same,GI50,SF-268,2.75 µM
same,CC50,SF-268; [10],> 100 µM
same,TGI,SF-268; read-out: pTGI (converted),> 100 µM
same,GI50,SF-295; read-out: GI50,0.11 µM
same,GI50,SF-295; read-out: pGI50 (converted),0.112 µM
same,CC50,SF-295; [10],2.88 µM
same,TGI,SF-295; read-out: pTGI (converted),0.417 µM
same,GI50,SF-539,0.229 µM
same,CC50,SF-539; [10],6.03 µM
same,TGI,SF-539; read-out: pTGI (converted),1.45 µM
same,GI50,SNB-75,0.245 µM
same,CC50,SNB-75; [10],> 100 µM
same,TGI,SNB-75; read-out: pTGI (converted),3.63 µM
same,GI50,U-251,0.603 µM
same,CC50,U-251; [10],> 100 µM
same,TGI,U-251; read-out: pTGI (converted),> 100 µM
same,GI50,LOX IMVI,1.26 µM
same,CC50,LOX IMVI; [10],29.5 µM
same,TGI,LOX IMVI; read-out: pTGI (converted),4.79 µM
same,GI50,M14,2 µM
same,CC50,M14; [10],> 100 µM
same,TGI,M14; read-out: pTGI (converted),11.2 µM
same,GI50,MDA-MB-435,4.07 µM
same,CC50,MDA-MB-435; [10],> 100 µM
same,TGI,MDA-MB-435; read-out: pTGI (converted),> 100 µM
same,GI50,NCI-H460,1.2 µM
same,CC50,NCI-H460; [10],57.5 µM
same,TGI,NCI-H460; read-out: pTGI (converted),6.61 µM
same,GI50,SK-MEL-2,0.871 µM
same,CC50,SK-MEL-2; [10],> 100 µM
same,TGI,SK-MEL-2; read-out: pTGI (converted),18.2 µM
same,GI50,[3]; UACC-257,9.12 µM
same,CC50,"[3]; UACC-257, read-out: pLC50 (the source's name) (converted)",> 100 µM
same,TGI,"[3]; UACC-257, read-out: pTGI (converted)",49 µM
same,GI50,IGROV-1,1.62 µM
same,CC50,IGROV-1; [10],> 100 µM
same,TGI,IGROV-1; read-out: pTGI (converted),> 100 µM
same,GI50,[4]; OVCAR-3,33.9 µM
same,CC50,"[4]; OVCAR-3, read-out: pLC50 (the source's name) (converted)",> 100 µM
same,TGI,"[4]; OVCAR-3, read-out: pTGI (converted)",> 100 µM
same,GI50,[5]; OVCAR-4,6.46 µM
same,CC50,"[5]; OVCAR-4, read-out: pLC50 (the source's name) (converted)",> 100 µM
same,TGI,"[5]; OVCAR-4, read-out: pTGI (converted)",> 100 µM
same,GI50,[6]; OVCAR-5,15.1 µM
same,CC50,"[6]; OVCAR-5, read-out: pLC50 (the source's name) (converted)",> 100 µM
same,TGI,"[6]; OVCAR-5, read-out: pTGI (converted)",> 100 µM
same,GI50,[7]; OVCAR-8,72.4 µM
same,CC50,"[7]; OVCAR-8, read-out: pLC50 (the source's name) (converted)",> 100 µM
same,TGI,"[7]; OVCAR-8, read-out: pTGI (converted)",> 100 µM
same,GI50,[8],46.8 µM
same,CC50,[8]; [10],> 100 µM
same,TGI,[8]; read-out: pTGI (converted),> 100 µM
same,GI50,SK-OV-3,5.13 µM
same,LC50,SK-OV-3,> 100 µM
same,TGI,SK-OV-3; read-out: pTGI (converted),> 100 µM
same,GI50,786-0,0.0468 µM
same,LC50 (concentration killing 50% of cells),786-0,5.62 µM
same,TGI,786-0; read-out: pTGI (converted),1.12 µM
same,GI50,A498,1.2 µM
same,CC50,A498; [10],> 100 µM
same,TGI,A498; read-out: pTGI (converted),9.77 µM
same,GI50,ACHN,7.24 µM
same,LC50 (concentration killing 50% of cells),ACHN,> 100 µM
same,TGI,ACHN; read-out: pTGI (converted),> 100 µM
same,GI50,CAKI-1,0.447 µM
same,LC50,CAKI-1,7.76 µM
same,TGI,CAKI-1; read-out: pTGI (converted),1.82 µM
same,GI50,RXF 393,0.0661 µM
same,LC50,RXF 393,3.63 µM
same,TGI,RXF 393; read-out: pTGI (converted),0.309 µM
same,GI50,SN12C,60.3 µM
same,LC50,SN12C,> 100 µM
same,TGI,SN12C; read-out: pTGI (converted),> 100 µM
same,GI50,TK-10,16.6 µM
same,LC50,TK-10,> 100 µM
same,TGI,TK-10; read-out: pTGI (converted),> 100 µM
same,GI50,[9]; UO-31,0.933 µM
same,LC50,[9]; UO-31,8.91 µM
same,TGI,"[9]; UO-31, read-out: pTGI (converted)",2.95 µM
same,GI50,DU-145,5.37 µM
same,LC50 (50% lethal concentration),DU-145,> 100 µM
same,TGI,DU-145; read-out: pTGI (converted),> 100 µM
same,GI50,MCF7,0.617 µM
same,LC50,MCF7,8.51 µM
same,TGI,MCF7; read-out: pTGI (converted),2.45 µM
same,GI50,MDA-MB-231,1.1 µM
same,LC50,MDA-MB-231,85.1 µM
same,TGI,MDA-MB-231; read-out: pTGI (converted),6.31 µM
same,GI50,BT-549,0.525 µM
same,CC50,BT-549; [10],> 100 µM
same,TGI,BT-549; read-out: pTGI (converted),> 100 µM
same,GI50,T47D,6.92 µM
same,CC50,T47D; [10],> 100 µM
same,TGI,T47D; read-out: pTGI (converted),> 100 µM
